Test results reported in ChEMBL document CHEMBL1124250, “9-Benzyl-6-(dimethylamino)-9H-purines with antirhinovirus activity” (J Med Chem, 1988).

Legend:
[1] = test system: rhinovirus A1B; experiment: In vitro activity against rhinovirus type 1B was determined by plaque inhibition assay; - = Inactive at 50 ug/disk; format: functional, organism-based, Enterovirus
Outline: (§1)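 Rhinovirus 1B plaque inhibition run on M-HeLa cell monolayers, with compound applied on disks at 50 µg/disk. Compounds active or slightly active at this level went on to a plaque reduction assay for the 50% inhibitory concentration.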

[2] = test system: rhinovirus A1B; experiment: In vitro activity against Rhinovirus type 1B by plaque inhibition assay.; format: functional, organism-based, Enterovirus; conditions: Rhinovirus A
[3] = test system: Enterovirus; experiment: Inhibitory concentration measured against Rhinovirus serotype 1A; format: functional, organism-based
[4] = test system: Enterovirus; experiment: Percent inhibition of plaque formation of Rhinovirus serotype 8 was measured at 4 uM of the compound; format: functional
[5] = test system: Enterovirus; experiment: Inhibitory concentration measured against Rhinovirus serotype 30; format: functional, organism-based
[6] = test system: Enterovirus; experiment: Inhibitory concentration measured against Rhinovirus serotype 14; format: functional, organism-based
[7] = test system: Enterovirus; experiment: Inhibitory concentration measured against Rhinovirus serotype 15; format: functional, organism-based
[8] = test system: Enterovirus; experiment: Inhibitory concentration measured against Rhinovirus serotype 5; format: functional, organism-based
[9] = test system: Enterovirus; experiment: Percent inhibition of plaque formation of Rhinovirus serotype 18 was measured at 4 uM of the compound; format: functional
[10] = test system: Enterovirus; experiment: Inhibitory concentration measured against Rhinovirus serotype 13; format: functional, organism-based
[11] = test system: Enterovirus; experiment: Inhibitory concentration measured against Rhinovirus serotype 12; format: functional, organism-based
[12] = test system: Enterovirus; experiment: Inhibitory concentration measured against Rhinovirus serotype 16; format: functional, organism-based
[13] = test system: Enterovirus; experiment: Inhibitory concentration measured against Rhinovirus serotype 21; format: functional, organism-based
[14] = test system: Enterovirus; experiment: Inhibitory concentration measured against Rhinovirus serotype 1B; format: functional, organism-based
[15] = test system: Enterovirus; experiment: Inhibitory concentration measured against Rhinovirus serotype 9; format: functional, organism-based
[16] = test system: Enterovirus; experiment: Inhibitory concentration measured against Rhinovirus serotype 29; format: functional, organism-based
[17] = test system: Enterovirus; experiment: Inhibitory concentration measured against Rhinovirus serotype 3; format: functional, organism-based
[18] = test system: Enterovirus; experiment: Inhibitory concentration measured against Rhinovirus serotype 2; format: functional, organism-based
[19] = test system: Enterovirus; experiment: Inhibitory concentration measured against Rhinovirus serotype 19; format: functional, organism-based
[20] = test system: Enterovirus; experiment: Inhibitory concentration measured against Rhinovirus serotype 4; format: functional, organism-based
[21] = test system: Enterovirus; experiment: Inhibitory concentration measured against Rhinovirus serotype 31; format: functional, organism-based
[22] = test system: Enterovirus; experiment: Percent inhibition of plaque formation of Rhinovirus serotype 13 was measured at 5 uM of the compound; format: functional
[23] = test system: Enterovirus; experiment: Percent inhibition of plaque formation of Rhinovirus serotype 18 was measured at 5 uM of the compound; format: functional
[24] = test system: Enterovirus; experiment: Percent inhibition of plaque formation of Rhinovirus serotype 14 was measured at 2.5 uM of the compound; format: functional
[25] = test system: Enterovirus; experiment: Inhibitory concentration measured against Rhinovirus serotype 8; format: functional, organism-based
[26] = test system: Enterovirus; experiment: Percent inhibition of plaque formation of Rhinovirus serotype 31 was measured at 2.5 uM of the compound; format: functional
[27] = test system: Enterovirus; experiment: Percent inhibition of plaque formation of Rhinovirus serotype 15 was measured at 2.5 uM of the compound; format: functional
[28] = test system: Enterovirus; experiment: Percent inhibition of plaque formation of Rhinovirus serotype 29 was measured at 2.5 uM of the compound; format: functional
[29] = test system: Enterovirus; experiment: Inhibitory concentration measured against Rhinovirus serotype 18; format: functional, organism-based
[30] = test system: rhinovirus A1B; experiment: In vitro activity against rhinovirus type 1B was determined by plaque inhibition assay; Inactive at 50 ug/disk, T=Toxic; format: functional, organism-based, Enterovirus; outline: as §1

CN(C)c1ncnc2c1ncn2Cc1ccc(OCc2ccccc2)cc1
IC50 [1]: Not Active

COc1ccc(Cn2cnc3c(N(C)C)ncnc32)cc1
IC50 [2]: 38000 nM

CN(C)c1ncnc2c1ncn2Cc1ccc(N)cc1
IC50 [1]: Not Active

CN(C)c1ncnc2c1ncn2Cc1cccc(I)c1
IC50 [2]: 6700 nM

CN(C)c1ncnc2c1ncn2Cc1cccc([N+](=O)[O-])c1
IC50 [1]: Not Active

CN(C)c1ncnc2c1ncn2Cc1ccc(F)cc1
IC50 [1]: Not Active

CN(C)c1ncnc2c1ncn2Cc1cccc(Cl)c1
IC50 [2]: 30500 nM

CN(C)c1nc(Cl)nc2c1ncn2Cc1ccc(C(C)(C)C)cc1
IC50 [2]: 440 nM

COc1ccc(Cn2cnc3c(N(C)C)nc(Cl)nc32)cc1
IC50 [2]: 700 nM

CCc1ccc(Cn2cnc3c(N(C)C)nc(Cl)nc32)cc1
IC50 [3]: 500 nM | Inhibition [4]: 30% | IC50 [5]: 4 µM | IC50 [6]: 3.3 µM | IC50 [7]: 3.9 µM | IC50 [8]: 5.6 µM | Inhibition [9]: 42% | IC50 [10]: 4.9 µM | IC50 [11]: 7 µM | IC50 [12]: 200 nM | IC50 [13]: 8 µM | IC50 [14]: 80 nM | IC50 [15]: 400 nM | IC50 [16]: 300 nM | IC50 [17]: 4 µM | IC50 [2]: 80 nM | IC50 [18]: 2800 nM | IC50 [19]: 4.6 µM | IC50 [20]: 4 µM | IC50 [21]: 3.5 µM

COc1cccc(Cn2cnc3c(N(C)C)nc(Cl)nc32)c1
IC50 [2]: 2000 nM

CN(C)c1nc(Cl)nc2c1ncn2Cc1ccccc1
IC50 [2]: 820 nM

CN(C)c1nc(Cl)nc2c1ncn2Cc1ccc2ccccc2c1
IC50 [2]: 1100 nM

CN(C)c1ncnc2c1ncn2Cc1cccc(NC(=O)C(N)Cc2ccccc2)c1 (configuration not stated)
IC50 [2]: 17000 nM

CN(C)c1nc(Cl)nc2c1ncn2Cc1ccc(Cl)cc1
IC50 [3]: 3000 nM | Inhibition [22]: 12% | Inhibition [23]: 35% | IC50 [5]: > 2.5 µM | IC50 [8]: 5.2 µM | IC50 [11]: 5.4 µM | Inhibition [24]: 32% | IC50 [13]: > 5 µM | IC50 [14]: 120 nM | IC50 [15]: 2100 nM | IC50 [17]: 3.1 µM | IC50 [25]: 4.5 µM | IC50 [2]: 120 nM | IC50 [18]: 2500 nM | Inhibition [26]: 42% | Inhibition [27]: 40% | IC50 [19]: > 5 µM | IC50 [20]: > 2.5 µM | Inhibition [28]: 31%

CN(C)c1nc(Cl)nc2c1ncn2Cc1cccc(N)c1
IC50 [2]: 13000 nM

Cc1ccc(Cn2cnc3c(N(C)C)ncnc32)cc1
IC50 [2]: 8600 nM

Cc1ccc(Cn2cnc3c(N(C)C)nc(Cl)nc32)cc1
IC50 [3]: 120 nM | IC50 [6]: 7 µM | IC50 [7]: 3.5 µM | IC50 [8]: 6.2 µM | IC50 [10]: 2.3 µM | IC50 [11]: 5.4 µM | IC50 [12]: 1000 nM | IC50 [13]: 5.6 µM | IC50 [14]: 80 nM | IC50 [29]: 4 µM | IC50 [15]: 2000 nM | IC50 [16]: > 5000 nM | IC50 [17]: 7.2 µM | IC50 [25]: 13 µM | IC50 [2]: 80 nM | IC50 [18]: 11000 nM | IC50 [19]: 14 µM | IC50 [20]: 4.6 µM | IC50 [21]: 1.6 µM

CN(C)c1ncnc2c1ncn2Cc1ccc(Cl)c(Cl)c1
IC50 [2]: 2500 nM

CN(C)c1nc(Cl)nc2c1ncn2Cc1ccc(N)cc1
IC50 [2]: 300 nM

Cc1cccc(Cn2cnc3c(N(C)C)nc(Cl)nc32)c1
IC50 [2]: 600 nM

CN(C)c1nc(Cl)nc2c1ncn2Cc1ccc(Cl)c(Cl)c1
IC50 [2]: 320 nM

CN(C)c1nc(Cl)nc2c1ncn2Cc1ccc([N+](=O)[O-])cc1
IC50 [2]: 510 nM

CN(C)c1ncnc2c1ncn2Cc1cccc(OCc2ccccc2)c1
IC50 [2]: 13000 nM

CN(C)c1nc(Cl)nc2c1ncn2Cc1cccc(OCc2ccccc2)c1
IC50 [30]: Toxic

CN(C)c1ncnc2c1ncn2Cc1cc(Cl)cc(Cl)c1
IC50 [2]: 4600 nM

CC(C)c1ccc(Cn2cnc3c(N(C)C)nc(Cl)nc32)cc1
IC50 [3]: < 1000 nM | IC50 [5]: 8 µM | IC50 [6]: 5.9 µM | IC50 [7]: 4.5 µM | IC50 [8]: 8 µM | IC50 [10]: 5.8 µM | IC50 [11]: 3.4 µM | IC50 [12]: 200 nM | IC50 [14]: 70 nM | IC50 [29]: 4.3 µM | IC50 [15]: < 1000 nM | IC50 [16]: 500 nM | IC50 [17]: 7 µM | IC50 [25]: 6 µM | IC50 [2]: 70 nM | IC50 [18]: 1200 nM | IC50 [19]: 7 µM | IC50 [20]: 6.1 µM | IC50 [21]: 4 µM

CN(C)c1nc(Cl)nc2c1ncn2Cc1cccc(I)c1
IC50 [2]: 360 nM

CN(C)c1nc(Cl)nc2c1ncn2Cc1cccc(Cl)c1
IC50 [2]: 590 nM

CN(C)c1ncnc2c1ncn2Cc1ccccc1
IC50 [2]: 33000 nM

CN(C)c1ncnc2c1ncn2Cc1cccc(F)c1
IC50 [2]: 23000 nM

CN(C)c1ncnc2c1ncn2Cc1cccc(O)c1
IC50 [1]: Not Active

CN(C)c1ncnc2c1ncn2Cc1cccc(N)c1
IC50 [2]: 50000 nM

Cc1cccc(Cn2cnc3c(N(C)C)ncnc32)c1
IC50 [2]: 32000 nM

CN(C)c1ncnc2c1ncn2Cc1ccc(Cl)cc1
IC50 [2]: > 25000 nM

CN(C)c1ncnc2c1ncn2Cc1ccc(C#N)cc1
IC50 [1]: Not Active

CC(=O)Nc1ccc(Cn2cnc3c(N(C)C)ncnc32)cc1
IC50 [1]: Not Active

CN(C)c1ncnc2c1ncn2Cc1ccc([N+](=O)[O-])cc1
IC50 [1]: Not Active

CN(C)c1ncnc2c1ncn2Cc1cccc(C(F)(F)F)c1
IC50 [2]: 19600 nM

CN(C)c1ncnc2c1ncn2Cc1cccc(C#N)c1
IC50 [1]: Not Active

CN(C)c1ncnc2c1ncn2Cc1cccc(Br)c1
IC50 [2]: 14400 nM

CN(C)c1ncnc2c1ncn2Cc1ccc(O)cc1
IC50 [2]: 34000 nM

COc1cccc(Cn2cnc3c(N(C)C)ncnc32)c1
IC50 [2]: 50000 nM

CC(C)S(=O)(=O)n1c(N)nc2ccc(/C(=N/O)c3ccccc3)cc21 [ENVIROXIME]
IC50 [2]: 40 nM
